Source: ChEMBL document CHEMBL1155442, “Click chemistry approach to new N-substituted aminocyclitols as potential pharmacological chaperones for Gaucher disease” (J Med Chem, 2010)
The source made the active and inactive calls. The calls are words filed in the database; no cut-off is given here.

What was measured:
[1] = biological target: T1, Lysosomal acid glucosylceramidase (Homo sapiens) (UniProt P04062); assay: Inhibition of beta-glucocerebrosidase in human fibroblast at 50 uM after 24 hrs by fluorescence assay
T1 sequence (whole entry): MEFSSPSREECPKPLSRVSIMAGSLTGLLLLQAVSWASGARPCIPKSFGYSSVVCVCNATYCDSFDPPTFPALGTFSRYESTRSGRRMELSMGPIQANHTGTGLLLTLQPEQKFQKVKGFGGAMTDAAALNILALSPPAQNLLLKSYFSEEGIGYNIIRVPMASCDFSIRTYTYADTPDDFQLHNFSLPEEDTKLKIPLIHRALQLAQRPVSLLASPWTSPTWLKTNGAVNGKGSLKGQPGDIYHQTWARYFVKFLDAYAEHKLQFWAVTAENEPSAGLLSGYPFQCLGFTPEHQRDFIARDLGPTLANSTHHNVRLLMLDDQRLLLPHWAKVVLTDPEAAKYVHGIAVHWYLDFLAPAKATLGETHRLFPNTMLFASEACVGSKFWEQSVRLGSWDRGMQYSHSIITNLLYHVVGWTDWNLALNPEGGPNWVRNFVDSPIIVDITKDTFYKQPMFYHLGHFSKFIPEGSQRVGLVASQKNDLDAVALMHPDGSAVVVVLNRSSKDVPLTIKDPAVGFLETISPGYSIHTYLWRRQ
Method in brief: (§1)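 Wild-type human fibroblasts exposed to compound for 24 h (10, 20 or 50 μM, as listed) with 5 mM substrate. Cellular GCase activity then measured.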

[2] = Dissociation constant, pKa of the compound; type: physicochemical
[3] = biological target: T2, Lysosomal acid glucosylceramidase (Homo sapiens, UniProt P04062); assay: Inhibition of recombinant beta-glucocerebrosidase after 10 mins by fluorimetry
T2 sequence (P04062 whole entry): T1 sequence (whole entry)
Method in brief: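 Imiglucerase (0.1 mg/mL stock) in McIlvaine buffer, pH 5.2 or 7.4, with 0.2% sodium taurocholate and 0.1% Triton X-100. Preincubated 30 min at 37 °C with or without inhibitor. Then 4 mM 4-methylumbelliferyl-β-D-glucopyranoside added for 10 min at 37 °C. Stopped with glycine/NaOH pH 10.6; 4-MU read at ex 355/em 460 nm. IC50 from % activity vs log[I], at least five concentrations.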

[4] = Cytotoxicity against human fibroblast after 24 hrs by MTT assay; type: cell-based; conditions: human fibroblasts
[5] = biological target: T2, Lysosomal acid glucosylceramidase; assay: Inhibition of recombinant beta-glucocerebrosidase at pH 5.2 after 10 mins by fluorimetry
[6] = biological target: T2, Lysosomal acid glucosylceramidase; assay: Inhibition of recombinant beta-glucocerebrosidase at pH 7.4 after 10 mins by fluorimetry
[7] = biological target: T3, Beta-galactosidase (Bos taurus) (UniProt Q58D55); assay: Inhibition of bovine liver beta-galactosidase at 0.1 mM
T3 sequence (whole entry): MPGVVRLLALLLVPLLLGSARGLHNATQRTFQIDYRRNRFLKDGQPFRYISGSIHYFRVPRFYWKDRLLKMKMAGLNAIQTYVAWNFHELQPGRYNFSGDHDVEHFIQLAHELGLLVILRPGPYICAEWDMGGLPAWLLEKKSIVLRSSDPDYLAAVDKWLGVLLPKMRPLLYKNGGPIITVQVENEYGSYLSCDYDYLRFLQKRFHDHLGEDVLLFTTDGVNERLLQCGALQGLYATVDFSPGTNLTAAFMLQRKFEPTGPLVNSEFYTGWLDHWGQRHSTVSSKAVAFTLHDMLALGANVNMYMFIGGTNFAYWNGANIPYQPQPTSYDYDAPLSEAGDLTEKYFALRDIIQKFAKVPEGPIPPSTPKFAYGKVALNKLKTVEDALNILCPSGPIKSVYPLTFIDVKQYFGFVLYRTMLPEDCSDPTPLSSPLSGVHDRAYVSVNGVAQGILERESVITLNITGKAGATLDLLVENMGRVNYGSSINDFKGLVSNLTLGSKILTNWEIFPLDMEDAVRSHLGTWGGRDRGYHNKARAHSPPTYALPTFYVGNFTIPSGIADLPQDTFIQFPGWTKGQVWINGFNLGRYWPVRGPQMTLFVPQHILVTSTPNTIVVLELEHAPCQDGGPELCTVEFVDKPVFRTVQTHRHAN

[8] = system: Saccharomyces cerevisiae; assay: Inhibition of yeast alpha-glucosidase at 0.1 mM
[9] = biological target: T2, Lysosomal acid glucosylceramidase; assay: Competitive inhibition of beta-glucocerebrosidase at pH 5.2 by Lineweaver-Burke plot analysis
[10] = system: Prunus dulcis; assay: Inhibition of sweet almond beta-glucosidase at 0.1 mM
[11] = system: Oryza sativa; assay: Inhibition of rice alpha-galactosidase at 0.1 mM
[12] = system: Oryza sativa; assay: Inhibition of rice alpha-glucosidase at 0.1 mM
[13] = Cytotoxicity against human fibroblast at 300 uM after 24 hrs by MTT assay; type: cell-based
[14] = biological target: T1, Lysosomal acid glucosylceramidase (Homo sapiens); assay: Binding affinity to recombinant beta-glucocerebrosidase assessed as enzymatic activity at 150 uM after 40 mins by thermal stabilization assay relative to control
[15] = biological target: T1, Lysosomal acid glucosylceramidase (Homo sapiens); assay: Binding affinity to recombinant beta-glucocerebrosidase assessed as enzymatic activity at 50 uM after 40 mins by thermal stabilization assay relative to control
[16] = biological target: T1, Lysosomal acid glucosylceramidase (Homo sapiens); assay: Binding affinity to recombinant beta-glucocerebrosidase assessed as enzymatic activity at 100 uM after 40 mins by thermal stabilization assay relative to control
[17] = biological target: T1, Lysosomal acid glucosylceramidase (Homo sapiens); assay: Binding affinity to recombinant beta-glucocerebrosidase assessed as enzymatic activity at 100 uM after 20 mins by thermal stabilization assay relative to control
[18] = biological target: T1, Lysosomal acid glucosylceramidase (Homo sapiens); assay: Binding affinity to recombinant beta-glucocerebrosidase assessed as enzymatic activity at 50 uM after 20 mins by thermal stabilization assay relative to control
[19] = biological target: T1, Lysosomal acid glucosylceramidase (Homo sapiens); assay: Binding affinity to recombinant beta-glucocerebrosidase assessed as enzymatic activity at 50 uM after 60 mins by thermal stabilization assay relative to control
[20] = biological target: T1, Lysosomal acid glucosylceramidase (Homo sapiens); assay: Binding affinity to recombinant beta-glucocerebrosidase assessed as enzymatic activity at 100 uM after 60 mins by thermal stabilization assay relative to control
[21] = biological target: T1, Lysosomal acid glucosylceramidase (Homo sapiens); assay: Binding affinity to recombinant beta-glucocerebrosidase assessed as enzymatic activity at 150 uM after 60 mins by thermal stabilization assay relative to control
[22] = biological target: T1, Lysosomal acid glucosylceramidase (Homo sapiens); assay: Binding affinity to recombinant beta-glucocerebrosidase assessed as enzymatic activity at 150 uM after 20 mins by thermal stabilization assay relative to control
[23] = biological target: T1, Lysosomal acid glucosylceramidase (Homo sapiens); assay: Inhibition of beta-glucocerebrosidase in human fibroblast at 10 uM after 24 hrs by fluorescence assay; method in brief: as §1
[24] = Selectivity index, ratio of CC50 for human fibroblast to Ki for beta-glucocerebrosidase
[25] = biological target: T1, Lysosomal acid glucosylceramidase (Homo sapiens); assay: Inhibition of beta-glucocerebrosidase in human fibroblast at 20 uM after 24 hrs by fluorescence assay; method in brief: as §1

| SMILES | inhibition [1] | pKa [2] | IC50 [3] [µM] | IC50 [5] [µM] | IC50 [6] [µM] | inhibition [7] | inhibition [8] | Ki [9] [µM] | inhibition [10] | inhibition [11] | inhibition [12] | fold change (FC) [14] | fold change (FC) [15] | fold change (FC) [16] | fold change (FC) [17] | fold change (FC) [18] | fold change (FC) [19] | fold change (FC) [20] | fold change (FC) [21] | Activity [13] | other results |
| --- | --- | --- | --- | --- | --- | --- | --- | --- | --- | --- | --- | --- | --- | --- | --- | --- | --- | --- | --- | --- | --- |
| CCCCn1cc(CN[C@H]2[C@H](O)[C@@H](O)[C@H](O)[C@@H](O)[C@@H]2O)nn1 | < 5% | 7.2 | 178 | 178 | – | inactive | inactive | – | inactive | inactive | inactive | – | – | – | – | – | – | – | – | Non-toxic | – |
| CCCCCCCCn1cc(CN[C@H]2[C@H](O)[C@@H](O)[C@H](O)[C@@H](O)[C@@H]2O)nn1 | 20% | 7.7 | 1.05 | 1 | 1.1 | inactive | inactive | 1.8 | inactive | inactive | inactive | – | – | – | – | – | – | – | – | Non-toxic | – |
| CCCCCCCCCCCCCCn1cc(CN[C@H]2[C@H](O)[C@@H](O)[C@H](O)[C@@H](O)[C@@H]2O)nn1 | Toxic | 7.7 | 0.0891 | 0.09 | 0.1 | inactive | inactive | 0.08 | inactive | inactive | inactive | 5.91 | 7.86 | 7.48 | 2.88 | 2.82 | 13.8 | 13.2 | 9.4 | – | inhibition [23]: 93%; CC50 at 24 h [4]: 19 µM; Selectivity Index [24]: 237; inhibition [25]: Toxic; fold change (FC) [22]: 2.67 |
| CCCCCCCCCN1C[C@H](O)[C@@H](O)[C@H](O)[C@H]1CO | – | – | – | – | – | – | – | – | – | – | – | – | – | – | – | – | – | – | – | Non-toxic | – |
| CCCCN1C[C@H](O)[C@@H](O)[C@H](O)[C@H]1CO | – | – | – | – | – | – | – | – | – | – | – | – | – | – | – | – | – | – | – | Non-toxic | – |
| CCCCCCCCCCN[C@H]1[C@H](O)[C@@H](O)[C@H](O)[C@@H](O)[C@@H]1O | – | – | – | 1.8 | – | – | – | 0.3 | – | – | – | 5.85 | 2.33 | 4.49 | 1.84 | 1.29 | 2.24 | 4.89 | 11.3 | Non-toxic | fold change (FC) [22]: 1.99 |
| CCCCCCCCCn1cc(CN[C@H]2[C@H](O)[C@@H](O)[C@H](O)[C@@H](O)[C@@H]2O)nn1 | 50% | 7.1 | 0.224 | 0.2 | 0.2 | inactive | inactive | 0.33 | inactive | inactive | inactive | 7.23 | 5.69 | 6.71 | 2.28 | 2.06 | 9.95 | 13 | 15.5 | Non-toxic | Selectivity Index [24]: >=900; fold change (FC) [22]: 2.34 |

The next lines start with results.

| inhibition [1] | pKa [2] | IC50 [3] [µM] | IC50 [5] [µM] | IC50 [6] [µM] | inhibition [7] | inhibition [8] | Ki [9] [µM] | inhibition [10] | inhibition [11] | inhibition [12] | fold change (FC) [14] | fold change (FC) [15] | fold change (FC) [16] | fold change (FC) [17] | fold change (FC) [18] | fold change (FC) [19] | fold change (FC) [20] | fold change (FC) [21] | SMILES | Activity [13] | other results |
| --- | --- | --- | --- | --- | --- | --- | --- | --- | --- | --- | --- | --- | --- | --- | --- | --- | --- | --- | --- | --- | --- |
| < 5% | 9.1 | 166 | 167 | 55.9 | inactive | inactive | – | inactive | inactive | inactive | – | – | – | – | – | – | – | – | CCCCCCCCn1cc(CCN[C@H]2[C@H](O)[C@@H](O)[C@H](O)[C@@H](O)[C@@H]2O)nn1 | Non-toxic | – |
| < 5% | 9.1 | 44.7 | 44.7 | 11 | inactive | inactive | – | inactive | inactive | inactive | 6.1 | 4.54 | 5.75 | 2.32 | 2.22 | 4.62 | 7.6 | 9.44 | CCCCCCCCCn1cc(CCN[C@H]2[C@H](O)[C@@H](O)[C@H](O)[C@@H](O)[C@@H]2O)nn1 | Non-toxic | fold change (FC) [22]: 2.37 |
| 40% | 9.4 | 35.5 | 35.4 | 18.2 | inactive | inactive | 19.9 | inactive | inactive | inactive | – | – | – | – | – | – | – | – | CCCCCCCCn1cc(CCCN[C@H]2[C@H](O)[C@@H](O)[C@H](O)[C@@H](O)[C@@H]2O)nn1 | – | CC50 at 24 h [4]: 97 µM |
| < 5% | 7.8 | 10.7 | 10.8 | 25 | inactive | inactive | 19.1 | inactive | inactive | inactive | – | – | – | – | – | – | – | – | O[C@@H]1[C@@H](O)[C@H](O)[C@@H](NCc2cn(CCc3ccccc3)nn2)[C@H](O)[C@H]1O | Non-toxic | – |
| < 5% | 7.1 | 7.41 | 7.4 | 6.2 | inactive | inactive | 2.4 | inactive | inactive | inactive | – | – | – | – | – | – | – | – | CCCOCCCCCCn1cc(CN[C@H]2[C@H](O)[C@@H](O)[C@H](O)[C@@H](O)[C@@H]2O)nn1 | Non-toxic | – |
| 20% | 9.9 | 3.47 | 3.5 | 1.2 | inactive | inactive | 7.6 | inactive | inactive | inactive | – | – | – | – | – | – | – | – | CCCCCCCCCCn1cc(CCCN[C@H]2[C@H](O)[C@@H](O)[C@H](O)[C@@H](O)[C@@H]2O)nn1 | – | CC50 at 24 h [4]: 170 µM |
